Source: ChEMBL document CHEMBL3085721, “Nonhydrolyzable ATP analogues as selective inhibitors of human NPP1: a combined computational/experimental study” (J Med Chem, 2013)
pKi: −log10 of the molar value. Activity calls are given as the source filed them. The rule behind the calls is not given here.

Assays:
[1] = molecular target: T1, Ectonucleoside triphosphate diphosphohydrolase 8 (Homo sapiens) (UniProt Q5MY95); assay: Inhibition of human NTPDase8 assessed as amount of inorganic phosphate released using ATP as the substrate preincubated at 100 uM for 3 mins before substrate addition after 15 mins by malachite green reagent method
T1 sequence (whole entry): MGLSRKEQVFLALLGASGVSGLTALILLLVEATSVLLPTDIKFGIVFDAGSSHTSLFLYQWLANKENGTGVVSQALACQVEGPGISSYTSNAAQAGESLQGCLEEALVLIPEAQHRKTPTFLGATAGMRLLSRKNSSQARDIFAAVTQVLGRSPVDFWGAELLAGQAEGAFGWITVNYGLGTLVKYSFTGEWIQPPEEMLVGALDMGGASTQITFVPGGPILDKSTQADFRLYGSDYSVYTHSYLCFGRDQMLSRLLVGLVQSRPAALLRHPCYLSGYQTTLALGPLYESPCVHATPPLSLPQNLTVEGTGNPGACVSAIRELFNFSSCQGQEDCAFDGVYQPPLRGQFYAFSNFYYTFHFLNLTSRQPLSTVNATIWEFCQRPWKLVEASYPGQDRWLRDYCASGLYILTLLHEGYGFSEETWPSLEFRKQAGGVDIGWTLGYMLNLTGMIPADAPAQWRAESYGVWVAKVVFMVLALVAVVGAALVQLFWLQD
Procedure, shortened: (§1)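 Crude extracts of COS-7 cells transiently transfected with human NTPDase1, -2, -3 or -8, preincubated 3 min at 37 °C in Tris-Ringer medium pH 7.4 with analogue (final 100 μM). Started with 100 μM ATP, stopped after 15 min with malachite green; released Pi read at 630 nm. ATP alone set as 100%. Mean ± SD of 3−6 experiments in triplicate.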

[2] = molecular target: T2, Ectonucleoside triphosphate diphosphohydrolase 3 (Homo sapiens) (UniProt O75355); assay: Inhibition of human NTPDase3 assessed as amount of inorganic phosphate released using ATP as the substrate preincubated at 100 uM for 3 mins before substrate addition after 15 mins by malachite green reagent method; procedure, shortened: as §1
T2 sequence (whole entry): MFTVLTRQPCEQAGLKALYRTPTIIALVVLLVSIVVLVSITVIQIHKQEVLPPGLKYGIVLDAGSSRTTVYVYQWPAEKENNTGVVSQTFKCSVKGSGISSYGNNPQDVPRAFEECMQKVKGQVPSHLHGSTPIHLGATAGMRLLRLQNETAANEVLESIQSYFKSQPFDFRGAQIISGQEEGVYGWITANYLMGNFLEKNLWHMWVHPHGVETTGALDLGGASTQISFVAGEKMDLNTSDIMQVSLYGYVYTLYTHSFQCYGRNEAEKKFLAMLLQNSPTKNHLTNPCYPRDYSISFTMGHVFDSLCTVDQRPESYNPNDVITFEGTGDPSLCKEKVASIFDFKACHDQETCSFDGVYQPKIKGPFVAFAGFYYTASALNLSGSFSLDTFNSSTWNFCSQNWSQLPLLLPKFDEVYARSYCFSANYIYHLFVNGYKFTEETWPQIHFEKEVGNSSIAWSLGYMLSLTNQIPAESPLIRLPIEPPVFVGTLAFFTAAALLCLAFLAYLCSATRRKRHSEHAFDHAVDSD

[3] = molecular target: T3, Ectonucleoside triphosphate diphosphohydrolase 2 (Homo sapiens) (UniProt Q9Y5L3); assay: Inhibition of human NTPDase2 assessed as amount of inorganic phosphate released using ATP as the substrate preincubated at 100 uM for 3 mins before substrate addition after 15 mins by malachite green reagent method; procedure, shortened: as §1
T3 sequence (whole entry): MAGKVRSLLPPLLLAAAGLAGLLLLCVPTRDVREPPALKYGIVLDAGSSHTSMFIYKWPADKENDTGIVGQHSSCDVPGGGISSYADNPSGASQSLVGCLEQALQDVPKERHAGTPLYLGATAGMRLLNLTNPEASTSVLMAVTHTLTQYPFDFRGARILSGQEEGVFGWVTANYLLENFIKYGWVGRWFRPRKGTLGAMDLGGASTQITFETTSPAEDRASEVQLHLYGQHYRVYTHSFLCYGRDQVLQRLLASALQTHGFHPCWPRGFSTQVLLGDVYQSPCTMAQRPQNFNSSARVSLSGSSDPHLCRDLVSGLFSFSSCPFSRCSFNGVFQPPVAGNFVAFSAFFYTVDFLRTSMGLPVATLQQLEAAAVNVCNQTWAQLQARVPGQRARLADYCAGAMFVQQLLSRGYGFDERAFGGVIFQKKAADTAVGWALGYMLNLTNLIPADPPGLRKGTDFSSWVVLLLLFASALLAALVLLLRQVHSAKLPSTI

[4] = molecular target: T4, Ectonucleoside triphosphate diphosphohydrolase 1 (Homo sapiens) (UniProt P49961); assay: Inhibition of human NTPDase1 assessed as amount of inorganic phosphate released using ATP as the substrate preincubated at 100 uM for 3 mins before substrate addition after 15 mins by malachite green reagent method; procedure, shortened: as §1
T4 sequence (whole entry): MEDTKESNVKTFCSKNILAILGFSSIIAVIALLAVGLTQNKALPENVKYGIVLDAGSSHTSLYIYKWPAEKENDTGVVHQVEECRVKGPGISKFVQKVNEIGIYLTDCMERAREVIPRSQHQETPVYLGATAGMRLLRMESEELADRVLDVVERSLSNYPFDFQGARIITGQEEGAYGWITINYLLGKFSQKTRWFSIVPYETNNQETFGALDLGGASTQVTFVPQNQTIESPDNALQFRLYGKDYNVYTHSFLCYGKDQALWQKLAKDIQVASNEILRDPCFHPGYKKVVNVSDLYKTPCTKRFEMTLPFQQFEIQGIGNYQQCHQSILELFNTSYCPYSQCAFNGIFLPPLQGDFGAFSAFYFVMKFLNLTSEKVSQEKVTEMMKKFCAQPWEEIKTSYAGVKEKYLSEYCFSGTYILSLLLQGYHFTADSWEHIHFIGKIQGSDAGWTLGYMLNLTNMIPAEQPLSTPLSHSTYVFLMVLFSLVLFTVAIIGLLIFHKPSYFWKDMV

[5] = molecular target: T5, Ectonucleotide pyrophosphatase/phosphodiesterase family member 1 (Homo sapiens) (UniProt P22413); assay: Inhibition of human NPP1 expressed in COS7 cells assessed as production of p-nitrophenol using pnp-TMP as the substrate preincubated at 100 uM for 3 mins before substrate addition measured after 15 mins […]; assay type: cell-based; details: COS-7
T5 sequence (whole entry): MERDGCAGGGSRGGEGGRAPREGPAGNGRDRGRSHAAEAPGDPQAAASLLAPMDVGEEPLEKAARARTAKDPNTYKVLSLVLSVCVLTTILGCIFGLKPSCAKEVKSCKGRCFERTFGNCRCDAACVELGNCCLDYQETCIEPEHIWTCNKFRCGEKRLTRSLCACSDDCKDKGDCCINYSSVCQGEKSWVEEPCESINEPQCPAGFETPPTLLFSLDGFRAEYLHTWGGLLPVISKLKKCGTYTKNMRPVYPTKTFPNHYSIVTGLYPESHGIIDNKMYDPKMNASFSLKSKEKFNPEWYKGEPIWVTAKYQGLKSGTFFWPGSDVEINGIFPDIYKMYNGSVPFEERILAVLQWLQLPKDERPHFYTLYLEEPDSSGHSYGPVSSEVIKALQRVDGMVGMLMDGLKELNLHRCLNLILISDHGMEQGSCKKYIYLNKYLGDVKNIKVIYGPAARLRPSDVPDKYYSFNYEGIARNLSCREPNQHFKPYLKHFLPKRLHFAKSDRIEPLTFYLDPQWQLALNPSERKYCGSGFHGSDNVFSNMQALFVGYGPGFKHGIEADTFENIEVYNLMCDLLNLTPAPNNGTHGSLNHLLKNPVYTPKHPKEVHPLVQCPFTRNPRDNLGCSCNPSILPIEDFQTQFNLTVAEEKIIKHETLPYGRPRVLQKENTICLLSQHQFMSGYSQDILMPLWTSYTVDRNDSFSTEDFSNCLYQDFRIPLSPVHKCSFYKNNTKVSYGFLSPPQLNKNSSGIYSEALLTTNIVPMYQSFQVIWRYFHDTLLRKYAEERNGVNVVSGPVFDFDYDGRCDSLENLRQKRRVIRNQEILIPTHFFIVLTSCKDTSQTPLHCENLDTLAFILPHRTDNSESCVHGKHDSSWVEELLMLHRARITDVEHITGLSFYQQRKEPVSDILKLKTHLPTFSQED
Procedure, shortened: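 Crude extracts of COS-7 cells transiently transfected with human NPP1 or NPP3, preincubated 3 min at 37 °C in 1 mM CaCl2, 140 mM NaCl, 5 mM KCl, 50 mM Tris pH 8.5 with analogue at 100 μM. Reaction started with 100 μM pnp-TMP; p-nitrophenol at 410 nm after 15 min. Activity without analogue set as 100%. Mean ± SD of 3−6 experiments in triplicate.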

[6] = molecular target: T6, Ectonucleotide pyrophosphatase/phosphodiesterase family member 3 (Homo sapiens) (UniProt O14638); assay: Inhibition of NPP3 in human HTB-85 cells assessed as production of p-nitrophenol using pnp-TMP at 100 uM measured after 20 mins by spectrophotometry; assay type: cell-based
T6 sequence (whole entry): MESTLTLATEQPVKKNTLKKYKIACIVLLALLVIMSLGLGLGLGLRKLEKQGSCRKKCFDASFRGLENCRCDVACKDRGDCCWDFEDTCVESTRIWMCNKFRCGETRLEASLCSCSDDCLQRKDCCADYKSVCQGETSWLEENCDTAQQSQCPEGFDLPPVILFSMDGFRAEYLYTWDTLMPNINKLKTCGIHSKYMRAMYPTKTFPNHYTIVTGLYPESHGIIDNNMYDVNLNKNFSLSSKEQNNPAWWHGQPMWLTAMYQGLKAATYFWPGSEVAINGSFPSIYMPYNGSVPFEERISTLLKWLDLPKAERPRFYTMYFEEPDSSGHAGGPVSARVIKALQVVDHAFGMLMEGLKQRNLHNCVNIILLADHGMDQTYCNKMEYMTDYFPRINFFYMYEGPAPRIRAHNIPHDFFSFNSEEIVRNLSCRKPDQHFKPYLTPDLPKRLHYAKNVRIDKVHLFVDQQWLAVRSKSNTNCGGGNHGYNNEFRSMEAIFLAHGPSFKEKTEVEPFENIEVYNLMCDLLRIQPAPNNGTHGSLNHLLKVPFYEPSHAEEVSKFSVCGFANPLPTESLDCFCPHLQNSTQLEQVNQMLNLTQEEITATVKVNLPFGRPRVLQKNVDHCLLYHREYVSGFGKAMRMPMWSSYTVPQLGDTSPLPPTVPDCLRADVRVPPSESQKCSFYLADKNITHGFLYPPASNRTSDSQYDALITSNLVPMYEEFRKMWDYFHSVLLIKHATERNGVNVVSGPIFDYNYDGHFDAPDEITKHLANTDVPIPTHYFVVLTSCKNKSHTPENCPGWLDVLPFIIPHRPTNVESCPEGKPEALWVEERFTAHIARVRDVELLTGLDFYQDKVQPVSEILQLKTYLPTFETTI
Procedure, shortened: (§2)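 Intact osteocarcinoma HTB85 (SaOS-2) cells in 24-well plates, 0.5 mL incubation mixture, analogue and pnp-TMP each at 100 μM. After 20 min an aliquot was read for p-nitrophenol at 410 nm. Substrate alone set as 100%. Mean ± SD of three experiments in triplicate.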

[7] = molecular target: T5, Ectonucleotide pyrophosphatase/phosphodiesterase family member 1 (Homo sapiens); assay: Inhibition of NPP1 in human HTB-85 cells assessed as production of p-nitrophenol using pnp-TMP at 100 uM measured after 20 mins by spectrophotometry; assay type: cell-based; procedure, shortened: as §2
[8] = molecular target: T5, Ectonucleotide pyrophosphatase/phosphodiesterase family member 1 (Homo sapiens); assay: Competitive inhibition of human NPP1 expressed in COS7 cells assessed as production of p-nitrophenol using pnp-TMP as the substrate preincubated at 25 to 100 uM for 3 mins before substrate addition measured after 15 mins by Dixon/Cornish Bowden method; assay type: cell-based; details: COS-7
Procedure, shortened: (§3)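 Crude protein extract from COS-7 cells transiently transfected with human NPP1 (sonicated, debris cleared at 300g), preincubated 3 min at 37 °C with inhibitor (0, 25, 50, 100 μM) in 1 mM CaCl2, 140 mM NaCl, 5 mM KCl, 50 mM Tris pH 8.5. pnp-TMP (25, 50, 100 μM) added; p-nitrophenol read at 410 nm after 15 min. Ki,app and inhibition type from Dixon and Cornish-Bowden plots, three independent experiments.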

[9] = molecular target: T7, Ectonucleotide pyrophosphatase/phosphodiesterase family member 1 (Homo sapiens, UniProt P22413); assay: Mixed type inhibition of human NPP1 expressed in COS7 cells assessed as production of p-nitrophenol using pnp-TMP as the substrate preincubated for 3 mins before substrate addition measured after 15 mins by Dixon/Cornish Bowden method; assay type: cell-based, COS-7; details: read-out: Ki(app); procedure, shortened: as §3
T7 sequence (P22413 whole entry): T5 sequence (whole entry)

SMILES	inhibition [1] [%]	inhibition [2] [%]	inhibition [3] [%]	inhibition [4] [%]	inhibition [5] [%]	inhibition [6] [%]	inhibition [7] [%]	inhibition [8]	pKi [9]
B[P@@](=O)(OC[C@H]1O[C@@H](n2cnc3c(N)nc(SC)nc32)[C@H](O)[C@@H]1O)OP(=O)(O)CP(=O)(O)O	< 18	< 18	< 18	< 18	80	–	–	–	–
B[P@](=O)(OC[C@H]1O[C@@H](n2cnc3c(N)nc(SC)nc32)[C@H](O)[C@@H]1O)OP(=O)(O)C(F)(F)P(=O)(O)O	30	50	–	–	90	41	41	–	–
B[P@](=O)(OC[C@H]1O[C@@H](n2cnc3c(N)nc(SC)nc32)[C@H](O)[C@@H]1O)OP(=O)(O)C(Cl)(Cl)P(=O)(O)O	–	–	–	–	90	41	41	–	–
CSc1nc(N)c2ncn([C@@H]3O[C@H](COP(=O)(O)OP(=O)(O)C(F)(F)P(=O)(O)O)[C@@H](O)[C@H]3O)c2n1	–	–	–	–	90	41	41	Active	4.43
CSc1nc(N)c2ncn([C@@H]3O[C@H](COP(=O)(O)OP(=O)(O)CP(=O)(O)O)[C@@H](O)[C@H]3O)c2n1	< 18	< 18	< 18	< 18	66	–	–	–	–
B[P@](=O)(OC[C@H]1O[C@@H](n2cnc3c(N)ncnc32)[C@H](O)[C@@H]1O)OP(=O)(O)C(Cl)(Cl)P(=O)(O)O	–	–	–	–	90	41	41	Active	4.55
B[P@@](=O)(OC[C@H]1O[C@@H](n2cnc3c(N)nc(SC)nc32)[C@H](O)[C@@H]1O)OP(=O)(O)C(Cl)(Cl)P(=O)(O)O	–	50	–	50	90	90	90	–	–
